{"source": "ChEMBL document CHEMBL1145020", "about": "“Synthesis and structure-activity relationships of 6,7-disubstituted 4-anilinoquinoline-3-carbonitriles. The design of an orally active, irreversible inhibitor of the tyrosine kinase activity of the epidermal growth factor receptor (EGFR) and the human epidermal growth factor receptor-2 (HER-2)” (J Med Chem, 2003)"}
{"tested_on": "A-431", "assay": "Concentration required to inhibit growth of human carcinoma epidermoid (A431) cell line", "type": "functional, cell-based", "conditions": "not given", "units": {"IC50": "nM"}}
{"smiles": "C/C=C/C(=O)Nc1ccc2ncc(C#N)c(Nc3cccc(Br)c3)c2c1", "IC50": 4400}
{"smiles": "N#Cc1cnc2ccc(NC(=O)C#CCN3CCSCC3)cc2c1Nc1cccc(Br)c1", "IC50": 100}
{"biological_target": "Receptor tyrosine-protein kinase erbB-2 (Homo sapiens, UniProt P04626)", "sequence (P04626 whole entry, the tested form may be a part)": "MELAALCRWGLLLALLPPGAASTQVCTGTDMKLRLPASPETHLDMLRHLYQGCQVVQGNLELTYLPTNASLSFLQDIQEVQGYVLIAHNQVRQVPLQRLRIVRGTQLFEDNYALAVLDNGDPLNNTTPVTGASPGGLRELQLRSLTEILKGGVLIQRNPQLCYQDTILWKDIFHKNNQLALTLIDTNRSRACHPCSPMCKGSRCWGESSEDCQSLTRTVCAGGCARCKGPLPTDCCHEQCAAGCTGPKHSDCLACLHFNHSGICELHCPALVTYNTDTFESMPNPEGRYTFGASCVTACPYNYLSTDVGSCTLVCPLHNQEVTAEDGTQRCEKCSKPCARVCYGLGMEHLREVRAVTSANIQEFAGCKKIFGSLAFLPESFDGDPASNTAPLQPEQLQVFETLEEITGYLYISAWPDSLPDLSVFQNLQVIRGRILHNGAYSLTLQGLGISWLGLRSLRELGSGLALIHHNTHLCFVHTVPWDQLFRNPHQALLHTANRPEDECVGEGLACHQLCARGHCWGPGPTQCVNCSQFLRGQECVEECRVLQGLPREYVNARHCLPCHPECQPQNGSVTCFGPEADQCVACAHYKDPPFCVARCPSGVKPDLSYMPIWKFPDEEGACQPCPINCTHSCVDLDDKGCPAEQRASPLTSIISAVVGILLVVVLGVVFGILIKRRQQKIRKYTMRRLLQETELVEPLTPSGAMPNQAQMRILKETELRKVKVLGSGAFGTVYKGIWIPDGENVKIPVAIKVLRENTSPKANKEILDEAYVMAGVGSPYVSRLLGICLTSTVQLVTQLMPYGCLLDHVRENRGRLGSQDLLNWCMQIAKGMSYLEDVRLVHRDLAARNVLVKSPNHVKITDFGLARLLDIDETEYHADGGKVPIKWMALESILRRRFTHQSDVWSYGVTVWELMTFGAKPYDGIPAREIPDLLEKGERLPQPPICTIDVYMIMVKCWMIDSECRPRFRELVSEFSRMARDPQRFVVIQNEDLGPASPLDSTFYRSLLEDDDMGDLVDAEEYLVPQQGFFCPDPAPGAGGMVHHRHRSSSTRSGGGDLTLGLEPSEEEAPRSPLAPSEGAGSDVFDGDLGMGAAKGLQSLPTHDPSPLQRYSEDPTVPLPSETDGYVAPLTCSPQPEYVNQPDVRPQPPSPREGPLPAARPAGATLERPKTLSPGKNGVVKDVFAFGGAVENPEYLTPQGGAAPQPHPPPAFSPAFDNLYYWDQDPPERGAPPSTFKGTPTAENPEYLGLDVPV", "assay": "Concentration required to inhibit autophosphorylation of cytoplasmic domain of human epidermal growth factor receptor-2", "conditions": "not given", "units": {"IC50": "nM"}}
{"smiles": "COc1cc2ncc(C#N)c(Nc3ccc(F)c(Cl)c3)c2cc1NC(=O)/C=C/C(C)N(C)C", "note": "(stereo not given)", "IC50": 11800}
{"smiles": "C/C=C/C(=O)Nc1cc2c(Nc3ccc(F)c(Cl)c3)c(C#N)cnc2cc1OCC", "IC50": 21500}
{"smiles": "COc1cc(NC(=O)/C=C/CN2CCOCC2)cc2c(Nc3cccc(Br)c3)c(C#N)cnc12", "IC50": 23600}
{"smiles": "COc1cc2ncc(C#N)c(Nc3ccc(F)c(Cl)c3)c2cc1NC(=O)/C=C/CN1CCOCC1", "IC50": 31400}
{"smiles": "COc1cc2ncc(C#N)c(Nc3ccc(F)c(Cl)c3)c2cc1NC(=O)/C=C/C(C)N1CCOCC1", "note": "(stereo not given)", "IC50": 34000}
{"smiles": "C=C(CN1CCOCC1)C(=O)Nc1ccc2ncc(C#N)c(Nc3ccc(F)c(Cl)c3)c2c1", "IC50": 4390}
{"smiles": "COc1cc2ncc(C#N)c(Nc3ccc(F)c(Cl)c3)c2cc1NC(=O)/C=C/CN(C)C", "IC50": 4490}
{"smiles": "CCOc1cc2ncc(C#N)c(Nc3cccc(Br)c3)c2cc1NC(=O)/C=C/CN(C)C", "IC50": 2970}
{"smiles": "CCOc1cc2ncc(C#N)c(Nc3cccc(Br)c3)c2cc1NC(=O)/C=C/CN1CCOCC1", "IC50": 34000}
{"smiles": "N#Cc1cnc2ccc(NC(=O)/C=C/CN3CCOCC3)cc2c1Nc1ccc(F)c(Cl)c1", "IC50": 8740}
{"smiles": "CCN(CC)C(C)/C=C/C(=O)Nc1cc2c(Nc3ccc(F)c(Cl)c3)c(C#N)cnc2cc1OC", "note": "(stereo not given)", "IC50": 9580}
{"smiles": "N#Cc1cnc2ccc(NC(=O)C#CCN3CCSCC3)cc2c1Nc1cccc(Br)c1", "IC50": 1040}
{"smiles": "COc1cc2ncc(C#N)c(Nc3cccc(Br)c3)c2cc1NC(=O)/C=C/CN1CCOCC1", "IC50": 34100}
{"smiles": "CN(C)C/C=C/C(=O)Nc1cc2c(Nc3ccc(F)c(Cl)c3)c(C#N)cnc2cc1OC(F)(F)F", "IC50": 4130}
{"smiles": "CCN(CC)C/C=C/C(=O)Nc1cc2c(Nc3ccc(F)c(Cl)c3)c(C#N)cnc2cc1OC", "IC50": 7800}
{"tested_on": "SW-620", "assay": "Concentration required to inhibit growth of human carcinoma colon (SW620) cell line", "type": "functional, cell-based", "conditions": "not given", "units": {"IC50": "nM"}}
{"smiles": "COc1cc2ncc(C#N)c(Nc3ccc(F)c(Cl)c3)c2cc1NC(=O)/C=C/C(C)N(C)C", "note": "(stereo not given)", "IC50": 1130}
{"smiles": "COc1cc(NC(=O)/C=C/CN2CCOCC2)cc2c(Nc3cccc(Br)c3)c(C#N)cnc12", "IC50": 9570}
{"smiles": "COc1cc2ncc(C#N)c(Nc3ccc(F)c(Cl)c3)c2cc1NC(=O)/C=C/CN1CCOCC1", "IC50": 6670}
{"smiles": "COc1cc2ncc(C#N)c(Nc3ccc(F)c(Cl)c3)c2cc1NC(=O)/C=C/C(C)N1CCOCC1", "note": "(stereo not given)", "IC50": 4940}
{"smiles": "C=C(CN1CCOCC1)C(=O)Nc1ccc2ncc(C#N)c(Nc3ccc(F)c(Cl)c3)c2c1", "IC50": 490}
{"smiles": "COc1cc2ncc(C#N)c(Nc3ccc(F)c(Cl)c3)c2cc1NC(=O)/C=C/CN(C)C", "IC50": 910}
{"smiles": "CCOc1cc2ncc(C#N)c(Nc3cccc(Br)c3)c2cc1NC(=O)/C=C/CN(C)C", "IC50": 1150}
{"smiles": "CCOc1cc2ncc(C#N)c(Nc3cccc(Br)c3)c2cc1NC(=O)/C=C/CN1CCOCC1", "IC50": 2880}
{"smiles": "N#Cc1cnc2ccc(NC(=O)/C=C/CN3CCOCC3)cc2c1Nc1ccc(F)c(Cl)c1", "IC50": 6330}
{"smiles": "CCN(CC)C(C)/C=C/C(=O)Nc1cc2c(Nc3ccc(F)c(Cl)c3)c(C#N)cnc2cc1OC", "note": "(stereo not given)", "IC50": 880}
{"smiles": "C/C=C/C(=O)Nc1ccc2ncc(C#N)c(Nc3cccc(Br)c3)c2c1", "IC50": 12300}
{"smiles": "N#Cc1cnc2ccc(NC(=O)C#CCN3CCSCC3)cc2c1Nc1cccc(Br)c1", "IC50": 350}
{"smiles": "COc1cc2ncc(C#N)c(Nc3cccc(Br)c3)c2cc1NC(=O)/C=C/CN1CCOCC1", "IC50": 5380}
{"smiles": "CN(C)C/C=C/C(=O)Nc1cc2c(Nc3ccc(F)c(Cl)c3)c(C#N)cnc2cc1OC(F)(F)F", "IC50": 1460}
{"smiles": "CCN(CC)C/C=C/C(=O)Nc1cc2c(Nc3ccc(F)c(Cl)c3)c(C#N)cnc2cc1OC", "IC50": 660}
{"tested_on": "not listed separately", "assay": "Concentration required to inhibit growth of human carcinoma breast (SKBR3) cell line", "type": "functional", "conditions": "SK-BR-3", "method_in_brief": "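Cell growth inhibition measured from dose–response curves at five concentrations. […] Reported values average at least two determinations.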", "units": {"IC50": "nM"}}
{"smiles": "COc1cc2ncc(C#N)c(Nc3ccc(F)c(Cl)c3)c2cc1NC(=O)/C=C/C(C)N(C)C", "note": "(stereo not given)", "IC50": 190}
{"smiles": "C/C=C/C(=O)Nc1cc2c(Nc3ccc(F)c(Cl)c3)c(C#N)cnc2cc1OCC", "IC50": 170}
{"smiles": "COc1cc(NC(=O)/C=C/CN2CCOCC2)cc2c(Nc3cccc(Br)c3)c(C#N)cnc12", "IC50": 2660}
{"smiles": "COc1cc2ncc(C#N)c(Nc3ccc(F)c(Cl)c3)c2cc1NC(=O)/C=C/CN1CCOCC1", "IC50": 110}
{"smiles": "COc1cc2ncc(C#N)c(Nc3ccc(F)c(Cl)c3)c2cc1NC(=O)/C=C/C(C)N1CCOCC1", "note": "(stereo not given)", "IC50": 200}
{"smiles": "C=C(CN1CCOCC1)C(=O)Nc1ccc2ncc(C#N)c(Nc3ccc(F)c(Cl)c3)c2c1", "IC50": 220}
{"smiles": "COc1cc2ncc(C#N)c(Nc3ccc(F)c(Cl)c3)c2cc1NC(=O)/C=C/CN(C)C", "IC50": 40}
{"smiles": "CCOc1cc2ncc(C#N)c(Nc3cccc(Br)c3)c2cc1NC(=O)/C=C/CN(C)C", "IC50": 30}
{"smiles": "CCOc1cc2ncc(C#N)c(Nc3cccc(Br)c3)c2cc1NC(=O)/C=C/CN1CCOCC1", "IC50": 70}
{"smiles": "N#Cc1cnc2ccc(NC(=O)/C=C/CN3CCOCC3)cc2c1Nc1ccc(F)c(Cl)c1", "IC50": 220}
{"smiles": "CCN(CC)C(C)/C=C/C(=O)Nc1cc2c(Nc3ccc(F)c(Cl)c3)c(C#N)cnc2cc1OC", "note": "(stereo not given)", "IC50": 310}
{"smiles": "C/C=C/C(=O)Nc1ccc2ncc(C#N)c(Nc3cccc(Br)c3)c2c1", "IC50": 10100}
{"smiles": "N#Cc1cnc2ccc(NC(=O)C#CCN3CCSCC3)cc2c1Nc1cccc(Br)c1", "IC50": 70}
{"smiles": "COc1cc2ncc(C#N)c(Nc3cccc(Br)c3)c2cc1NC(=O)/C=C/CN1CCOCC1", "IC50": 120}
{"smiles": "CN(C)C/C=C/C(=O)Nc1cc2c(Nc3ccc(F)c(Cl)c3)c(C#N)cnc2cc1OC(F)(F)F", "IC50": 300}
{"smiles": "CCN(CC)C/C=C/C(=O)Nc1cc2c(Nc3ccc(F)c(Cl)c3)c(C#N)cnc2cc1OC", "IC50": 50}
{"smiles": "CCOc1cc2ncc(C#N)c(Nc3ccc(F)c(Cl)c3)c2cc1NC(=O)/C=C/CN(C)C", "note": "[PELITINIB]", "IC50": 10}
{"biological_target": "Epidermal growth factor receptor (Homo sapiens, UniProt P00533)", "sequence (P00533 whole entry)": "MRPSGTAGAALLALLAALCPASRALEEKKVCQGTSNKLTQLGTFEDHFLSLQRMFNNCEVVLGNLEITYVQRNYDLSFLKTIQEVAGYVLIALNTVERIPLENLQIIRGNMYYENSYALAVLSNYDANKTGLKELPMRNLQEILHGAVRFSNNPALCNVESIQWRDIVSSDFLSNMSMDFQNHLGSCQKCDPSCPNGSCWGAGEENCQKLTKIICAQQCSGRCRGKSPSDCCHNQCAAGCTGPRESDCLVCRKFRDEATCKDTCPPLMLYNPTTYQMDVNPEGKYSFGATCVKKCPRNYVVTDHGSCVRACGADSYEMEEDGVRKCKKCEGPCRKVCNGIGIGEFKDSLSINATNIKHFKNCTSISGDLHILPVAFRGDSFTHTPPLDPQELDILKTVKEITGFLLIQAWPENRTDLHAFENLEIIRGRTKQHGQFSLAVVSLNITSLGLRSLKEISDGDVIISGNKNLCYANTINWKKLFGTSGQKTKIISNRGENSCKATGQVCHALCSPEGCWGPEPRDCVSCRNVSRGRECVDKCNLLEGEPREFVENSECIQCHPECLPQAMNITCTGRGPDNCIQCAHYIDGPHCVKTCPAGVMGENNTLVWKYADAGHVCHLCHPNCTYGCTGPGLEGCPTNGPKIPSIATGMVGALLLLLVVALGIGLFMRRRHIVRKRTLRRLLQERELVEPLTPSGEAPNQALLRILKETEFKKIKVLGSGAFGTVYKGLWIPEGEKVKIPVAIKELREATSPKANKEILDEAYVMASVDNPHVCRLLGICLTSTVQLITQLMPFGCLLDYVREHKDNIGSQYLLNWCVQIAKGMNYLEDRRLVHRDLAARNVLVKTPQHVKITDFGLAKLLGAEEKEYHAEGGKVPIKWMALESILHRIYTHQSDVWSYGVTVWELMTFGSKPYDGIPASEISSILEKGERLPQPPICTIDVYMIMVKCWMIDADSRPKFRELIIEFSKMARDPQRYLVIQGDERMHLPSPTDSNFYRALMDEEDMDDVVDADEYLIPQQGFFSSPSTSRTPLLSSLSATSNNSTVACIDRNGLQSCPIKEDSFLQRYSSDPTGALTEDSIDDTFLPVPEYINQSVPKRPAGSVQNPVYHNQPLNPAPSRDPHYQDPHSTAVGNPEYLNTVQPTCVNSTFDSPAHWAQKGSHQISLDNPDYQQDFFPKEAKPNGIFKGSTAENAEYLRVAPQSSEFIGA", "conditions": "not given", "units": {"IC50": "nM"}}
{"smiles": "N#Cc1cnc2ccc(NC(=O)C#CCN3CCSCC3)cc2c1Nc1cccc(Br)c1", "IC50": 550}
